HCV NS3 hel inh: inhibitors of Hepatitis C virus NS3 helicase. NS3 helicase DNA unwinding, Cy5 molecular beacon fluorescence. inhibition, % at 10.9 µM. hit rate 0.56% among 290,000. AID 1800;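 active = inhibition above the mean of all tested compounds plus 3 SD, set per campaign, cut at about 35% in these data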;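 note: 0% = DMSO wells and 100% = thioflavine S control wells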
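System: NS3 helicase fragment of HCV / Schedule: 1 h at 25 °C / Control set: DMSO alone as 0% and 110 µM thioflavine S as 100% / Reagent: Cy5/quencher beacon DNA duplex and ATP to start / Technique: Cy5 fluorescence / Replication: singlicate / Evaluation: % inhibition of end-to-start signal ratio versus controls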
ZTA counter: counter-screen for EBNA-1 inhibitors: inhibitors of Epstein-Barr virus ZTA | P03206 | AID 2234 | hit rate 0.15% among 320,000 | inhibition, % at 11 µM | ZTA-DNA binding, fluorescence polarization; in the data active = inhibition above about 33%
PfM18AAP inh-1: blocks P. falciparum M18 aspartyl aminopeptidase; recombinant PfM18AAP, H-Glu-NHMec fluorogenic cleavage; inhibition, % at 7.35 µM; hit rate 1.2% among 290,000;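 active = inhibition above the campaign mean inhibition over all tested compounds plus 3 SD, cut at about 28% in these data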;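 note: 0% = plate median of test compound wells and 100% = 2 mM ZnCl2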
ALR inh: blocks human ALR sulfhydryl oxidase activity. P55789. purified ALR, DTT oxidation, H2O2 HRP-luminol luminescence. inhibition, % (test concentration not listed). hit rate 3.8% among 290,000. AID 485317;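 active = mean replicate inhibition above about 79%, with every replicate also reaching it, limit read from the data; inconclusive = only one of the two criteria met; inactive = mean below limit and not every replicate reaching it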
Target sequence (P55789 whole entry, looked up): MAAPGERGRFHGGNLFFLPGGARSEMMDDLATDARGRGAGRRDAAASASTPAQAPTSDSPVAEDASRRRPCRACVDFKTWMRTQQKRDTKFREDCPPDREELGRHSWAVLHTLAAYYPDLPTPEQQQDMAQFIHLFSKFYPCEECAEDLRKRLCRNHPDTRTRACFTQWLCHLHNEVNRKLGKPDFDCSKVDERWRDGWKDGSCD
EBNA-1 inh: blocks EBNA-1 binding to DNA; EBNA-1 DNA binding, fluorescence polarization; AID 1950; hit rate 0.34% among 300,000; inhibition, % at 14.8 µM; in the data active = inhibition above about 28%
HCV core dimer: HCV core protein dimerization inhibition. TR-FRET GST/Flag-core106 dimerization, 1536-well. inhibition, % at 5 µM. hit rate 0.33% among 300,000. AID 1899;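 active = inhibition above the mean of all tested compounds plus 3 SD, set per screening campaign, cut at about 45% in these data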
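Assay system: Tagged HCV core106 pair (GST and Flag) | Buffer or medium: KF-containing HEPES buffer, pH 7.45, DTT, CHAPS, BSA | Also added: Eu donor and XL665 acceptor anti-tag antibodies | Dosing: One concentration, 5 µM, in 0.5% DMSO | Timing: 4 h at 22.5 °C | Technique: TR-FRET 671 and 617 nm emission | Repeats: Singlicate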
NS3 hel confirm: HCV NS3 helicase inhibition, confirmation assay. shares compounds with HCV NS3 hel inh. NS3 helicase DNA unwinding, Cy5 molecular beacon fluorescence. inhibition, % at 10.9 µM. hit rate 31% among 1,600;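 active = inhibition above the mean of all tested compounds plus 3 SD, cutoff set per campaign, cut at about 36% in these data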
DNA FID counter: intercalator displacement, NS3 helicase counter-screen; shares compounds with HCV NS3 hel inh; DNA fluorescent intercalator displacement, fluorescence; inhibition, % at 7.9 µM; hit rate 4% among 1,600; AID 1945; in the data active = inhibition above about 37%;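 note: 0% = vehicle and 100% = reference compound; higher means more displacement of ethidium bromide from the DNA hairpin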
PfM18AAP inh-2: confirmation of Plasmodium falciparum M18 aspartyl aminopeptidase inhibitors; shares compounds with PfM18AAP inh-1; recombinant PfM18AAP, H-Glu-NHMec fluorogenic cleavage; inhibition, % at 7.35 µM; hit rate 28% among 2,400; AID 2170;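 active = mean inhibition over replicate wells above the hit cutoff set for the earlier primary screen, cut at about 29% in these data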;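 note: 0% = median of test compound wells and 100% = 2 mM ZnCl2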
CTSL1 counter: counter-screen for PFM18AAP inhibitors: confirmation of human cathepsin L inhibitors. shares compounds with PfM18AAP inh-1. AID 2178. inhibition, % at 5.96 µM. 2,400 tested, under 10 active. purified cathepsin L1, Z-Leu-Arg-MCA fluorescence;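 active = average inhibition across replicates above the hit cutoff set in the earlier primary screen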;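 note: 0% = median of test compound wells and 100% = Z-Phe-Ala-diazomethylketone 1 µM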
Target sequence (P07711 whole entry, looked up): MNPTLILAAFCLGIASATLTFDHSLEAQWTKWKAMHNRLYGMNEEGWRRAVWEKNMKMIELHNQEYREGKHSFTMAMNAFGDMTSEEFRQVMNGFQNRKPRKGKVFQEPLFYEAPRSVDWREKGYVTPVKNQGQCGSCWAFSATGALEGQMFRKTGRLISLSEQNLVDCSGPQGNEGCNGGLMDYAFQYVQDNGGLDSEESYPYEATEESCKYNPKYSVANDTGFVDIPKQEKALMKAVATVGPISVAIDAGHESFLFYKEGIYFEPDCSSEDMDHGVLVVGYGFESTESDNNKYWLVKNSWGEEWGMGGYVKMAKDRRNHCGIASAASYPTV
Active calls of the source: *; ? = inconclusive; . = no result given. Only some compounds are listed: those with a hit (about 5.2% of all), similar ones and a draw of the others.

SMILES | HCV NS3 hel inh | ZTA counter | PfM18AAP inh-1 | ALR inh | EBNA-1 inh | HCV core dimer | NS3 hel confirm | DNA FID counter | PfM18AAP inh-2 | CTSL1 counter
COc1cc(C2C(C(=O)c3cccs3)=C(O)C(=O)N2c2cc(C)on2)ccc1O (centres undefined) | 45* | 11 | 55* | 20 | 7 | 2 | -3 | 37* | -47 | -3
CCCCOP(=O)(c1ccc(N(C)C)cc1)C(O)c1ccc(N(C)C)cc1 (centres undefined) | -20 | -2 | 34* | 92* | -7 | -19 | . | . | -59 | 5
COc1ccc(S(=O)(=O)N(C)C)cc1NC(=O)CCCSc1ccccc1 | -11 | 4 | 6 | 3 | 0 | 1 | . | . | . | .
NC(=S)N/N=C/c1coc2ccc(Br)cc2c1=O | 2 | 11 | 6 | -7 | 3 | 3 | . | . | . | .
CCCNC(=O)c1ccccc1NC(=O)CN(c1ccccc1)S(=O)(=O)N(C)C | 32 | -16 | 27 | -4 | -3 | -12 | . | . | . | .
O=[N+]([O-])c1cccc(/C=N/n2c(C3CCCCC3)n[nH]c2=S)c1 | 2 | -2 | 8 | 3 | 4 | 4 | . | . | . | .
COc1ccc(C)cc1NC(=O)c1ccoc1C | 6 | 2 | 0 | 4 | -12 | 2 | . | . | . | .
CN=c1scc(-c2ccc(F)cc2)n1/N=C/c1ccc(O)c(O)c1 | 45* | . | 54* | . | . | . | -21 | 8 | 48* | 3
CCCC(C)NC(=O)c1cc(S(=O)(=O)N2CCCCCC2)ccc1OC (centres undefined) | . | -16 | . | . | . | . | . | . | . | .
O=C1/C(=C\c2ccccn2)SC(=S)N1c1ccc(S(=O)(=O)Nc2nccs2)cc1 | 36* | -7 | 36* | 0 | 3 | 15 | -17 | 25 | -21 | 1
Cc1ccc(O)c(-c2cc(-c3ccccc3C)[nH]n2)c1 | 5 | . | 3 | . | . | . | . | . | . | .
CC1CC(C)(C)CC2(C1)NC(=S)N(c1ccccc1)N2 (centres undefined) | 0 | -1 | 36* | 53 | -2 | -2 | . | . | -48 | -14
C/C(=N\NC(=O)c1cc(O)ccc1O)c1cccc(NC(=O)c2ccc(Cl)cc2)c1 | 40* | 0 | 36* | 64 | 4 | -10 | -17 | 11 | -50 | -7
CCOC(=O)NC1(NC2CCCCC2)Oc2ccccc2O1 | 38* | -26 | 55* | 8 | -7 | -6 | -14 | -4 | 35* | 0
Nc1ccc(O)cc1C(=O)OCC(=O)c1ccc(C2CCCCC2)cc1 | 59* | 18 | 36* | 4 | -5 | 11 | -1 | 16 | -21 | -2
CCN1CCN(C(=S)c2ccc(OC)cc2)CC1 | 10 | -4 | 45* | 27 | 2 | 3 | . | . | 13 | 1
COc1ccc(CNCc2cc3c(cc2[N+](=O)[O-])OCO3)cc1 | 40* | 3 | 38* | -35 | 4 | -3 | -13 | 11 | -15 | -2
O=C(O)c1cccc(Nc2nc3ccccc3nc2NS(=O)(=O)c2cccs2)c1 | 6 | -4 | -1 | 17 | -6 | 2 | . | . | . | .
CCSCc1nnc(SCC(=O)Nc2nc3ccccc3s2)n1C | -9 | 2 | -12 | -1 | 17 | 2 | . | . | . | .
O=C(COc1ccccc1Cc1ccccc1)Nc1cccnc1 | . | -4 | . | 2 | . | . | . | . | . | .
Cc1ccc(-n2c(C)cc(/C=C3\SC(=O)NC3=O)c2C)cc1 | 1 | 7 | 9 | 11 | 10 | 13 | . | . | . | .
Nc1nc(-c2ccco2)c(-c2ccco2)s1 | 49* | -21 | 38* | -13 | 1 | 40 | -16 | 18 | -49 | -4
Cc1ccc(C(C)(C)C)c(SCC(=O)Nc2nnc(C)s2)c1 | 2 | -2 | 4 | -7 | -1 | 3 | . | . | . | .
O=C1S/C(=C\C=C\c2ccco2)C(=O)N1c1ccc(O)cc1 | 129* | 19 | 39* | 38 | 10 | 51* | -2 | 11 | -39 | 11
